# Activity calls are given as the source filed them. The rule behind the calls is not given here.
# Key:
# Escherichia coli [1] = test: Bactericidal activity against Escherichia coli K-12 BW25113 stationary-phase planktonic cell assessed as log reduction of viable cells after 24 hrs; assay type: functional, organism-based
# Procedure, shortened: (§1)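 Stationary-phase planktonic cells from LB grown 18–20 h at 225 rpm, 37°C, then pelleted and resuspended at 2× concentration in fresh medium. 100 μl cells added to 100 μl of 2× twofold antibiotic dilutions. Starting counts by viable plating. Recovery, dilution and counting as for biofilms (LB + 1% Tween 20, LB agar ≥24 h at 37°C); mean log killing calculated.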
# Escherichia coli [2] = test: Bactericidal activity against yafQ gene-deficient Escherichia coli K-12 BW25113 stationary-phase planktonic cell assessed as log reduction of viable cells after 24 hrs; assay type: functional, organism-based; procedure, shortened: as §1
# Escherichia coli [3] = test: Antimicrobial activity against yafQ gene-deficient Escherichia coli K-12 BW25113 by broth microdilution method; assay type: functional
# Procedure, shortened: (§2)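 Broth microdilution MIC per CLSI protocol; wild-type and ΔyafQ strains from Keio collection, stored at −70°C in LB with 8% DMSO, cultured on LB agar at 37°C.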
# Escherichia coli [4] = test: Antimicrobial activity against Escherichia coli K-12 BW25113 by broth microdilution method; assay type: functional; procedure, shortened: as §2
# Escherichia coli [5] = test: Bactericidal activity against Escherichia coli K-12 BW25113 biofilm harboring pCA24N ptac::yafQ plasmid assessed as log reduction of viable cells after 24 hrs pretreated with 5 uM of IPTG for 4 hrs; assay type: functional, organism-based
# Procedure, shortened: (§3)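 Biofilms grown 24 h at 37°C, 125 rpm, 95% humidity on Calgary device pegs from ~1.0 × 10^7 CFU/ml inoculum. Strain carries IPTG-inducible pCA24N vector, grown with 30 μg/ml chloramphenicol. Biofilms were rinsed, then induced 4 h at 37°C, 125 rpm in LB with chloramphenicol and 5 μM IPTG before twofold antibiotic dilutions. Survivors were recovered by sonication in LB plus 1% Tween 20 and plated; mean log killing calculated.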
# Escherichia coli [6] = test: Bactericidal activity against yafQ gene-deficient Escherichia coli K-12 BW25113 biofilm assessed as log reduction of viable cells after 24 hrs relative to wild-type Escherichia coli K-12 BW25113; assay type: functional
# Procedure, shortened: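 Biofilms grown 24 h at 37°C, 125 rpm, 95% humidity on Calgary device pegs from ~1.0 × 10^7 CFU/ml inoculum (1.0 McFarland diluted 30-fold). After a saline rinse, biofilms went into twofold antibiotic dilutions, were rinsed twice, and sonicated 5 min in LB with 1% Tween 20. Survivors were counted on LB agar after ≥24 h at 37°C. Mean log killing compared with wild type; significance required ≥50-fold difference and non-overlapping SDs.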
# Escherichia coli [7] = test: Effect on survival of Escherichia coli K-12 BW25113 biofilm harboring pCA24N ptac::yafQ plasmid assessed as increase in cell survival after 24 hrs pretreated with 5 uM of IPTG for 4 hrs relative to wild-type Escherichia coli K-12 […]; assay type: functional; procedure, shortened: as §3
# Escherichia coli [8] = test: Bactericidal activity against yafQ gene-deficient Escherichia coli K-12 BW25113 biofilm assessed as log reduction of viable cells after 24 hrs; assay type: functional, organism-based
# Procedure, shortened: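 Biofilms grown on the 96-peg polystyrene lid of a Calgary biofilm device. Inoculum was a 1.0 McFarland suspension diluted 30-fold in growth medium (~1.0 × 10^7 CFU/ml). Grown 24 h at 37°C, 125 rpm, 95% humidity, then saline-rinsed and exposed to twofold antibiotic dilutions. Rinsed twice, sonicated 5 min in LB + 1% Tween 20, plated on LB agar ≥24 h at 37°C. Mean log killing taken from viable counts.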
SMILES,Activity (Escherichia coli [1]),Activity (Escherichia coli [2]),MIC (Escherichia coli [3]) [µg/mL],MIC (Escherichia coli [4]) [µg/mL],Activity (Escherichia coli [5]),FC (Escherichia coli [6]),fold change (FC) (Escherichia coli [7]),Activity (Escherichia coli [8])
NC[C@H]1O[C@H](O[C@H]2[C@H](O)[C@@H](O[C@H]3O[C@H](CO)[C@@H](O)[C@H](N)[C@H]3O)[C@H](N)C[C@@H]2N)[C@H](N)C[C@@H]1O [TOBRAMYCIN],Active,Active,2,1.5,inactive,760,3300,–
CO[C@H]1/C=C/O[C@@]2(C)Oc3c(C)c(O)c4c(O)c(c(/C=N/N5CCN(C)CC5)c(O)c4c3C2=O)NC(=O)/C(C)=C\C=C\[C@H](C)[C@H](O)[C@@H](C)[C@@H](O)[C@@H](C)[C@H](OC(C)=O)[C@@H]1C [RIFAMPIN],–,–,16,16,Active,–,–,Active
Cc1nnc(SCC2=C(C(=O)O)N3C(=O)[C@@H](NC(=O)Cn4cnnn4)[C@H]3SC2)s1 [CEFAZOLIN],Active,Active,4,4,inactive,2400,10000,–
C[C@H]1c2cccc(O)c2C(=O)C2=C(O)[C@]3(O)C(=O)C(C(N)=O)=C(O)[C@@H](N(C)C)[C@@H]3[C@@H](O)[C@@H]21.O [DOXYCYCLINE],–,–,3,4,Active,–,–,Active

# — ChEMBL document CHEMBL1649452, “The chromosomal toxin gene yafQ is a determinant of multidrug tolerance for Escherichia coli growing in a biofilm” (2009)
